Fibroblast inh – antiproliferative effect on LL 47 fibroblasts – human, LL 47 cells, CellTiter-Glo luminescence, primary screen; LL 47 human lung fibroblast viability, ATP luminescence; stronger effect = lower value; viability, % at 10 µM; 1.1% of 85,000 active; AID 719, 2007;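 active = viability at or below 50% in the single dose screen; inactive = viability above 50%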;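 note: compound exposure lasted 72 h before the ATP readout; 100% = median luminescence of untreated cell-only wells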
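Times – overnight cell rest, 72 h compound treatment at 37 °C · Test system – human lung fibroblast line LL 47, low passage · Amount – 1,150 cells in each well · Controls – cell-only wells, no compound · Doses – 0.1% DMSO in all compound wells · Measured by – CellTiter-Glo luminescence · Buffer or medium – IMEM plus 15% FBS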
H69AR growth 86K – proliferation blockers of H69AR lung cancer cells, primary screen, cell-based, human, 86K library | H69AR lung tumor viability, ATP luminescence, 72 h; stronger effect = lower value | viability, % at 10 µM | 6% of 85,000 active | AID 598, 2007;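 active = viability at or below 40%; inactive = viability above 40%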;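 note: multidrug resistant small cell line overexpressing MRP-1 efflux transporter; 100% = mean luminescence of untreated control wells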
Jurkat viability – cytotoxicity toward Jurkat T cells, primary screen, cytotoxicity control, cell-based, Jurkat E6.1, 60K MLSMR library; inhibition, % at 4 µM; 1.2% of 56,000 active; Jurkat E6.1 viability, ATP luminescence, 48 h;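 active = inhibition above the mean inhibition of all tested compounds plus 3 SD, cut at about 28% in these data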
E coli WT exp – growth inhibitors of wild-type E. coli, primary screen, strain BW25113, expanded library, OD600; OD600 absorbance; growth inhibition, % at 100 µM; 0.15% of 98,000 active; AID 710, 2007;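 active = growth inhibition above about 50% at one test dose, limit read from the data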;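 note: growth measured after 20 h incubation at 37 °C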
tolC growth inh – growth inhibitors of E. coli tolC mutant, primary screen, strain BW25113 ΔtolC::kan, 384-well | OD615 | growth inhibition, % at 10 µM (by protocol) | 2.2% of 65,000 active | AID 573, 2007;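 active = growth inhibition at or above a cutoff equal to the mean over every tested compound plus 3 SD, cut at about 60% in these data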;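 note: growth measured after 20 h incubation at 37 °C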
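Assay system: tolC-deleted E. coli BW25113. Medium: kanamycin-containing LB broth (50 µg/mL). Dosing: 10 µM final, single dose. Timing: bacterial growth with compound for 20 h at 37 °C. Detection: A615 absorbance measurement. Read-out basis: growth inhibition in percent.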
HUVEC prolif 384 – inhibitors of HUVEC proliferation, primary screen, cell-based, 384-well; 1.1% of 86,000 active; CellTiter-Glo luminescence, 72 h; stronger effect = lower value; AID 648, 2007; viability, % at 10 µM (by protocol);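 active = viability at or below 30%; inactive = viability above 30%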;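 note: 100% = median luminescence of DMSO-only cell control wells on each plate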
The depositor's hits bear a star; nt = not tested or not shown. In the library only some 6.4% were active in any assay of this set; here they are far more common.

SMILES	Fibroblast inh	H69AR growth 86K	Jurkat viability	E coli WT exp	tolC growth inh	HUVEC prolif 384
Cc1cc(C(=O)CSc2nnc(Nc3ccccc3F)s2)c(C)n1CC1CCCO1 (centres undefined)	102	92	-1	-6	19	87
O=C(Nc1nc2ccccc2n1CCOc1ccccc1)c1ccco1	65	42	11	-2	-8	74
CC1(C)Cc2c(sc3nc(-c4ccccc4)n(N)c(=O)c23)CO1	99	94	nt	-1	nt	114
CCn1c(NC(=O)Nc2ccccc2OC)nc2ccccc21	95	36*	nt	1	7	90
O=C(CSc1nc2ccccc2[nH]1)N1CCN(c2ccc(F)cc2)CC1	98	98	5	0	20	90
CCOc1ccc(S(=O)(=O)N2CCN(c3ccc(OC)cc3)CC2)c2cccnc12	96	35*	6	-5	9	96
Cc1cc(C)c2nc(SC(C)C#N)cc(C)c2c1 (centres undefined)	96	31*	nt	-1	nt	93
CCOC(=O)c1c(CN2CCN(C)CC2)n(C)c2cc(Br)c(OC)cc12	71	7.3*	nt	5	-12	33
N=C1C(c2nc3ccccc3[nH]2)=C(O)CN1c1ccccc1	94	32*	16	6	2	94
Brc1cccc(-c2nnc(-c3ccccc3)o2)c1	103	80	-3	-1	37	92
Cc1cccc(N2C(=O)C(Cl)=C(Nc3c(C)n(C)n(-c4ccccc4)c3=O)C2=O)c1C	95	51	nt	8	nt	88
Cc1nc(NCc2ccc3c(c2)OCO3)c2nnn(Cc3ccccc3)c2n1	47*	53	-2	-5	10	50
Cc1cc(C)n(CC(O)Cn2c3ccc(Br)cc3c3cc(Br)ccc32)c(=O)n1 (centres undefined)	96	92	nt	-1	nt	21*
O=c1c2c(nc3cc(-c4cccc(Cl)c4)[nH]n13)CCC2	93	79	nt	3	nt	66
O=C(c1ccc(Br)s1)N1CCN(C/C=C/c2ccccc2)CC1	90	80	nt	10	nt	103
CCOC(=O)c1c(C)c(C(=O)Nc2ccc(N(C)C)cc2)c(C)n1CC	57	19*	59*	0	12	54
CCc1ccccc1N1CSC2=C(C#N)C(c3ccccc3F)CC(=O)N2C1 (centres undefined)	97	29*	-6	2	9	82
Cc1cc(Cl)c(S(=O)(=O)NC(C(=O)O)C(C)C)cc1OCC(=O)NC1CCCCC1 (centres undefined)	99	109	nt	3	nt	95
CN(c1ccccc1C(=O)Nc1ccc(S(=O)(=O)N2CCCCC2)cc1)S(C)(=O)=O	103	87	1	9	100*	98
COc1ccc(CNc2nc3c(c(=O)[nH]c(=O)n3C)n2CCCc2ccccc2)cc1	105	92	-1	-14	0	102
COc1cc2[nH]c3c(N4CCN(c5ccc(Cl)cc5)CC4)ncnc3c2cc1OC	77	6.9*	12	-11	6	50
Cc1cc2ncn(C(=O)N3CCCC3)c2cc1C	100	95	nt	nt	nt	88
COc1ccc(OC)c(N=c2oc3c(OC)cccc3cc2C(=O)NCc2ccco2)c1	92	88	0	nt	-5	94
CC(C)Cc1nc2oc3c(Cl)ncnc3c2c2c1CCC2	45*	70	nt	-3	nt	3.3*
C=CCOC(=O)c1[nH]c2c(c1C)C(=O)CC(c1ccco1)C2 (centres undefined)	55	30*	100*	1	4	46
SMILES	Fibroblast inh	H69AR growth 86K	Jurkat viability	E coli WT exp	tolC growth inh	HUVEC prolif 384
CC(=O)CCN1CCOCC1	90	29*	nt	25	nt	96
O=C(Nc1ccc(N2CCCCC2)c(C(=O)O)c1)c1ccco1	106	95	-4	6	-11	100
CN1CC=C2C(C#N)=C(N)C(C#N)(C#N)C(c3ccsc3)C2C1 (centres undefined)	95	60	nt	4	nt	94
O=S(=O)(c1ccc(N2CCC(c3ccc(Cl)cc3)=N2)cc1)N(CCO)CCO	88	13*	nt	-17	nt	47
C=CCOC(=O)C1=C(C)N(C)C(=O)NC1c1cc2c(cc1Br)OCO2 (centres undefined)	99	90	-6	6	20	101
O=C(Nc1cccc(Br)c1)c1cc2ccccc2o1	91	68	4	4	100*	85
Cc1cc(C)nc(Nc2n[nH]c(COc3ccc(Cl)cc3)n2)n1	104	83	3	-5	-7	93
Cc1cc2ccccc2c(=O)n1CC(=O)Nc1ccc2c(c1)OCCO2	94	85	14	8	1	89
O=[N+]([O-])c1ccc(/C=N/Nc2nc(N3CCCCCC3)nc(N3CCCCCC3)n2)o1	85	28*	nt	nt	nt	70
CCOC(=O)C(C)Sc1nc2c([nH]c3ccccc32)c(=O)n1C (centres undefined)	nt	nt	nt	nt	11	nt
CCCc1nn(-c2cc(Cl)ccc2OC)c2c1C(=O)CC(C)(C)C2	80	22*	nt	4	nt	85
COc1cccc(C(=O)Oc2cc3c4c(c2)C(C)=CC(C)(C)N4C(=O)C3=O)c1	nt	nt	nt	0	nt	nt
COc1ccc2nc3c(cc2c1)c(NC(=O)c1cccs1)nn3CC(C)C	73	35*	-12	-15	78*	82
O=C(CSc1nnc(-c2cc(-c3cccs3)nc3ccccc23)o1)NC1CCCCC1	107	23*	nt	-7	nt	49
Cc1cc(Cl)ccc1OCc1nc(-c2ccc(O)cc2)n[nH]1	111	22*	21	31	29	72
CCn1c(C(=O)OC)cc2c1ccn2-c1ccc(F)cc1	95	88	2	4	96*	108
O=C(c1ccccc1)c1ccc(C(=O)N2CCOCC2)cc1	97	86	3	-4	-18	104
O=C(CCC(=O)OCCCC(F)(F)C(F)(F)F)Nc1ccccc1	99	97	3	9	-7	100
O=C(Nc1ccc(SC(F)F)cc1)c1cccc2nc3ccccc3nc12	39*	10*	nt	-3	nt	26*
COc1ccc(N=c2ssnc2Cl)cc1	63	1.3*	nt	nt	nt	92
CC(C)(C)C1CCc2c(sc(NC(=O)c3cc(C4CC4)on3)c2C#N)C1 (centres undefined)	90	72	7	-6	2	79
Cc1ccc(-c2nn(CC(=O)NCc3cc(-c4nn(C)c(=O)c5ccccc45)ccc3C)c(=O)c3ccccc23)cc1	4.9*	2.1*	nt	-5	nt	4.1*
CCOC(=O)CSc1nnc(-c2ccccc2NC(=O)c2ccccc2)o1	93	88	-4	-5	-14	86
COc1ccc(-n2cnc3ccccc32)cc1	94	82	nt	8	nt	70
CCOC(=O)c1cnn(-c2nc(-c3ccc(F)cc3)cs2)c1C(F)(F)F	nt	nt	nt	-1	nt	nt
CC(=O)c1sc(N2C(=O)c3oc4ccccc4c(=O)c3C2c2ccc(C)o2)nc1C (centres undefined)	87	9.4*	8	nt	4	101
Fc1ccc(C(c2ccc(F)cc2)N2CCN(C/C=C/c3ccccc3)CC2)cc1	99	73	nt	nt	76*	108

Screens as filed in PubChem BioAssay.
